TCR CD3 inh = inhibitors of human TCR-CD3 interaction | TAMRA-labeled TCR probe fluorescence, biochemical | inhibition, % at 9.4 µM | 360,000 tested, 0.37% active; in the data active = inhibition above about 19%;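 note: recombinant mutant TCR 2C K166C tagged with TAMRA read by polarization; 0% = receptor in buffer alone and 100% = receptor with positive control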
SIAE inh = inhibitors of human sialic acid acetylesterase SIAE; Q9HAT2; SIAE FP-Rh probe binding, fluorescence polarization; inhibition, % at 9.66 µM; 370,000 tested, 0.69% active; AID 1053197;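 active = inhibition above a cutoff: mean of compounds within the control limits plus 3 SD of those, cut at about 17% in these data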;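 note: 0% = plate median of compound wells and 100% = probe without SIAE protein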
mABHD4 FP = inhibits mouse alpha/beta hydrolase domain 4 | Q8VD66 | purified mABHD4, FP-Rh probe fluorescence polarization | inhibition, % at 8.92 µM | 370,000 tested, 0.54% active;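 active = inhibition exceeding the mean over every tested compound plus 3 SD, cut at about 30% in these data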;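 note: 0% = plate median of compound wells and 100% = S159A mutant with DMSO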
Target sequence (Q8VD66 whole entry, looked up, the tested form may be a part): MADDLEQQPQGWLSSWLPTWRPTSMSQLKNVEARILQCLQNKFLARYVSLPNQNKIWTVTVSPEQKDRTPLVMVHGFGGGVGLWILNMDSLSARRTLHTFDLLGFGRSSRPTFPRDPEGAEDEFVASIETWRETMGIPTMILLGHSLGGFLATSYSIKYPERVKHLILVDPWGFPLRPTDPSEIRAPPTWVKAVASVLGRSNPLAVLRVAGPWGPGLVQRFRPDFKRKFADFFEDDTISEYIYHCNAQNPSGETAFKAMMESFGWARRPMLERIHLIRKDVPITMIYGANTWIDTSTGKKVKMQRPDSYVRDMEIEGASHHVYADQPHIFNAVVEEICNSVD
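Assay system: mouse ABHD4 enzyme, wild type / Also added: fluorescent activity-based probe FP-Rh / Doses: single nominal dose of 8.92 µM, 0.89% DMSO final / Timing: 45 min compound pre-incubation plus 60 min probe step, 25 °C / Signal: FP readout, ex 525 nm / em 598 nm / Control set: S159A mutant/DMSO as 100%, compound-well median as 0%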
PRMT1 inh = PRMT1 (human) inhibition, primary screen; Q99873; recombinant PRMT1, activity-based probe fluorescence polarization; inhibition, % at 2.79 µM; 370,000 tested, 1.3% active; AID 652257;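 active = inhibition above about 21% made by adding two undisclosed values, limit read from the data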
Target sequence (Q99873 whole entry, looked up): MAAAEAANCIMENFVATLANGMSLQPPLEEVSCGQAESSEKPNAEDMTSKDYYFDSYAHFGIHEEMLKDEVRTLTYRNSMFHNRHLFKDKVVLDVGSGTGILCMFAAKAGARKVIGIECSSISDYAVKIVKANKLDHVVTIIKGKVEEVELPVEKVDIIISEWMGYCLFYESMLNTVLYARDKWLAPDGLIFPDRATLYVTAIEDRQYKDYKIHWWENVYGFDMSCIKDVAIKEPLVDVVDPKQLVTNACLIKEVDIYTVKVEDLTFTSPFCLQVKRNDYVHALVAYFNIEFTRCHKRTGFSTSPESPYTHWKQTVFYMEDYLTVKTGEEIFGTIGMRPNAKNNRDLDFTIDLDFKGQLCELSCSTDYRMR
rCAG binder = r(CAG) repeat RNA binding; 370,000 tested, 1.3% active; inhibition, % at 3 µM; TO-PRO-1 dye displacement fluorescence;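 active = inhibition above the plate cutoff, the mean of all test compounds on that plate plus 3 SD, cut at about 35% in these data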;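 note: 0% = DMSO alone and 100% = 100 µM mitoxantrone as full dye displacement; higher means more dye released from RNA so lower well fluorescence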
rCAG binder conf = r(CAG) RNA repeat binding, confirmation | shares compounds with rCAG binder | AID 652065 | inhibition, % at 3 µM | 4,300 tested, 70% active | TO-PRO-1 dye displacement fluorescence;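 active = inhibition above a per-plate cutoff, the mean inhibition of sample wells plus 3 SD, cut at about 35% in these data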;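 note: loss of TO-PRO-1 fluorescence as compound displaces dye from 1x1 AA loop RNA; 0% = DMSO only wells and 100% = 100 µM mitoxantrone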
DNA CAG counter = DNA CAG dye complex inhibition counter-screen; d(CAG) DNA oligo TO-PRO-1 dye displacement, fluorescence; 4,300 tested, 94% active; shares compounds with rCAG binder; inhibition, % at 3 µM; AID 652068;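 active = inhibition above its plate's cutoff, the mean test-well inhibition plus 3 SD, cut at about 4.8% in these data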;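 note: 0% = DNA dye mix with DMSO and 100% = 100 µM mitoxantrone; hits displace the dye from DNA and so lower well fluorescence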
An asterisk follows results filed as active; x = not tested or not shown; ! = not confirmed by another sample. An excerpt weighted towards active compounds, which were near 3.3% of everything screened.

SMILES	TCR CD3 inh	SIAE inh	mABHD4 FP	PRMT1 inh	rCAG binder	rCAG binder conf	DNA CAG counter
CCn1cc(CN2CCC(n3nccc3NC(=O)c3cccc(F)c3)CC2)cn1	-0.8	4.5	-2.1	2.0	-1.7	x	x
COc1ccccc1C(=O)NCC(c1ccco1)N1CCc2ccccc21 (stereo unspecified)	4.2	0.3	1.4	0.6	-2.1	x	x
CC(C)CS(=O)(=O)C1=NSC2=NC(=O)/C(=C\c3ccc(OC(=O)c4ccco4)cc3)C(=N)N21	-2.7	-20.5	5.6	2.5	24.2	x	x
CC(=O)C1=C(O)C(=Cc2ccccc2)OC1=O	-19.3	-34.9	-31.8	1.2	36.0*	18.7	6.6*
O=C(c1ccccc1NS(=O)(=O)c1ccccc1[N+](=O)[O-])N1CCOCC1	2.1	-5.4	2.3	1.1	2.3	x	x
OC(c1ccccc1)(c1ccccc1)C1CCN(CCCNc2ccccc2Br)CC1	x	-1.9	10.7	-2.9	1.9	x	x
CC(=O)c1cccc(NC(=O)COC(=O)c2ccc3c(c2)OCO3)c1	-4.0	1.4	-1.6	-1.3	-0.8	x	x
COc1cc(/C=C2\SC(=S)N(Nc3ccccc3)C2=O)ccc1O	-109.7	-207.1	-215.1	4.3	27.9	x	x
COc1ccc(S(=O)(=O)Nc2c(C(=O)O)[nH]c3ccccc23)c(OC)c1	0.0	0.9	12.0	0.2	35.6*	18.9	4.3
CCCCNC(=O)C[C@H]1C[C@@]2(C(=O)OC)C(=C[C@H](C(C)(C)C)O[C@@H]2C)N(Cc2cccc3ccccc23)C1=O	x	-1.9	-13.6	0.0	6.2	x	x
O=S(=O)(CC1NCc2ccccc21)NC1CCCC1 (stereo unspecified)	x	-0.6	-10.4	-1.8	5.9	x	x
CCOC(=O)c1sc2nc(CC(=O)OC)nc(NCC(=O)OC)c2c1C	0.7	-4.8	-0.5	3.5	-6.4	x	x
Cc1cc(C)cc(NC(=S)N(Cc2ccc(Cl)cc2)Cc2ccc(C(=O)O)cc2)c1	3.5	-3.5	5.9	-0.8	49.1*	65.1*	28.9*
CCc1noc(C)c1C(=O)NCCN1C(=O)S/C(=C\c2ccc(OC)cc2)C1=O	-5.8	3.8	-0.8	4.4	-4.5	x	x
Cc1cc(Cl)ccc1OCC(=O)Nc1ccccc1NS(=O)(=O)c1cccs1	0.8	-1.5	-9.2	-1.7	41.9*	50.6*	11.3*
COc1ccccc1/C=C1\SC(=S)N(NS(=O)(=O)c2ccc(C)cc2)C1=O	2.7	-11.3	1.2	3.5	77.9*	68.9*	33.2*
COc1cccc(NC(=O)Nc2nnc(Cc3ccccc3F)s2)c1	6.3	-12.1	-2.2	-3.4	39.6*	22.3	14.3*
CC(C)C[C@@H]1COc2cccc(F)c2S(=O)(=O)N1C	x	2.4	2.4	-1.5	-1.3	x	x
Cc1ccc(-c2ccc(/C=C3/NC(=O)NC3=O)o2)cc1[N+](=O)[O-]	-0.3	-0.2	1.3	0.8	10.8	x	x
S=c1[nH]nc(Cc2c[nH]c3ccccc23)o1	5.5	1.5	5.3	3.3	6.9	x	x
O=C(Nc1ccc(O)cc1C(=O)O)c1ccc2c(c1)C(=O)N(Cc1ccco1)C2=O	-5.5	-42.5	14.5	6.4	72.8*	86.3*	50.0*
N#C/C(=C(/O)COC(=O)c1ccc(C#N)cc1)c1nc2ccccc2s1	-8.3	-8.6	1.2	11.8	38.2*	39.9*	16.9*
CC(=O)c1ccc(OCc2nnn(CC(=O)NS(=O)(=O)Cc3ccccc3)c2-c2ccccc2)cc1	7.3	3.1	0.5	0.3	55.8*	77.8*	41.0*
NC(=O)c1ccc(SCC(=O)OCC(=O)NCC2CCCCC2)c([N+](=O)[O-])c1	0.8	10.8	8.2	20.1	-5.7	x	x
O=C(O)c1[nH]c2ccc(Cl)cc2c1CC(=O)N1CCN(C(=O)c2ccco2)CC1	6.3	6.2	6.8	5.2	25.6	x	x
SMILES	TCR CD3 inh	SIAE inh	mABHD4 FP	PRMT1 inh	rCAG binder	rCAG binder conf	DNA CAG counter
Cc1ccc(N=C2S/C(=C/c3cccc(OCC(=O)O)c3)C(=O)N2C)cc1C	-3.7	-12.2	10.1	-0.2	58.0*	64.2*	22.7*
CCOC(=O)COc1ccc(Br)cc1/C=C\c1[nH]c(=O)[nH]c(=O)c1[N+](=O)[O-]	2.5	-6.7	-10.8	6.2	83.7*	43.5*	10.5*
CCOC(=O)C1=C(c2ccccc2)N=c2s/c(=C\c3ccc(O)cc3)c(=O)n2C1c1cccs1 (stereo unspecified)	-38.7	-47.6	-56.7	-2.1	37.0*	35.8*	19.9*
O=C(O)C/C(=C\c1ccc(N2CCOCC2)c([N+](=O)[O-])c1)c1nc2ccccc2s1	6.9	-0.7	8.4	9.6	45.4*	41.0*	15.8*
Cc1ccc(/C=C2\SC(=S)N(C(Cc3ccccc3)C(=O)O)C2=O)cc1 (stereo unspecified)	-2.8	15.6	2.0	4.0	42.2*	80.2*	37.1*
O=C(Nc1c(C(=O)Nc2cccc3ccccc23)cnn1-c1ccccc1)c1ccco1	0.2	-9.3	-13.6	1.1	64.1*	49.0*	16.2*
O=C(COc1ccccc1/C=C\c1[nH]c(=O)[nH]c(=O)c1[N+](=O)[O-])Nc1ccccc1	0.4	-14.7	-15.3	-0.8	68.3*	43.0*	14.2*
COC(=O)[C@]12C[C@H](CC(=O)N3CCN(C(=O)C4CC4)CC3)C(=O)N(CCc3ccc(OC)c(OC)c3)C1=C[C@H](COCc1ccccc1)O[C@@H]2C	x	1.7	2.3	-3.3	-0.2	x	x
CCOC(=O)[C@@]12CCC3=C1N(CCC3)C(=O)[C@H](CC(=O)NCCCOC)C2	x	2.0	-10.9	5.9	1.4	x	x
CCCOc1ccc(C(=O)N/N=C/c2ccc(-c3ccc(S(=O)(=O)Nc4ncccn4)cc3)o2)cc1	2.6	-5.0	-11.0	3.5	54.4*	60.5*	23.6*
Cc1ccc2[nH]c(C(=O)O)c(NC(=O)CN3CCN(c4cccc(C)c4C)CC3)c2c1	1.0	8.4	21.3	-1.0	65.3*	68.8*	28.4*
O=c1nc2s/c(=C\c3ccco3)c(=O)n2nc1Cc1ccc(F)cc1	-0.8	-0.5	-2.8	3.6	1.8	x	x
COc1cc(C)c(C(=O)Oc2cc(C)c(C(=O)O)c(O)c2C)c(O)c1C(=O)O	10.2	-29.8	5.2	-1.1	15.1	x	x
Cc1c(CCC(=O)O)c(=O)oc2cc(OCc3cccc(Cl)c3)ccc12	-1.6	-12.5	-14.7	-0.8	38.4*	35.7*	9.1*
COc1cc(/C=C(/C#N)C(=O)Nc2ccccc2)c(Br)cc1OCc1ccc(C(=O)O)cc1	3.6	-6.9	-45.3	2.4	46.1*	72.7*	35.2*
C=CCN1C(=O)[C@@H](CC(=O)N2CCCCC2)[C@]2(C(=O)OC)CCCCC=C12	x	6.5	6.8	-2.6	4.7	x	x
N#C/C(=C(/O)CCl)c1nc(-c2ccccc2)cs1	-1.4	-4.5	2.5	17.3	42.4*	38.5*	18.0*
